The record followed here is ChEMBL document CHEMBL1123005, “1-Azacycloalkyl-1,4-benzodiazepin-2-ones with antianxiety-antidepressant actions” (J Med Chem, 1985).

Test [1] deals with Mus musculus. The experiment in a line: Effective dose against pentylenetetrazole intoxicity in mice administered through subcutaneous route. Conditions: sc. The class given is functional.
For test [2], the system named is Mus musculus. Kind of test: Effective dose against pentylenetetrazole intoxicity in mice administered orally. The class given is functional.
Test [3] has as its system Mus musculus. Kind of test: Effective dose against tetrabenazine induced ptosis in mice administered orally. The format is functional. Summed up: (§1)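 Male DS mice, 20-27 g, groups of five. Compound given po or sc in saline or gum arabic at 0.1 mL/10 g. Tetrabenazine 50 mg/kg sc given 1, 4 or 24 h later. Ptosis scored 1-4 at 1 h after TBZ, with ridit transformation. Dose for 50% prevention by regression.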

For test [4], the system named is Rattus norvegicus. Kind of test: Effective dose was evaluated by their anticonflict effect in rats when administered through oral route. The class given is functional. Summed up: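 Wistar rats in groups of 5-8, Geller-Seifter conflict procedure. Rats trained to lever-press for food on a variable-interval 60-s schedule. Oral dosing. A dose counted positive when shocks exceeded 12 or shock ratio exceeded 4 over four consecutive tone periods. ED50 with 95% limits by probit.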

The subject of test [5] is Mus musculus. Kind of test: Effective dose against tetrabenazine induced ptosis in mice administered subcutaneously. The format is functional. Conditions: sc. Put shortly:
as §1

The species entered for test [6] is Rattus norvegicus. The experiment in a line: Displacement of [3H]diazepam binding in rat cerebral cortex homogenates (Experiment 1). The class given is tissue-based. Summed up: (§2)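 Wistar rat cerebral cortex homogenate incubated with compound and 2 nM [3H]diazepam at 0 °C for 60 min. Bound label trapped on glass filters and counted by scintillation. Ki = IC50/(1 + L/Kd).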
(In general: Displacement assays read how much labelled ligand stays bound in the presence of the test substance.)

Test [7] is filed under the species Rattus norvegicus. Kind of test: Displacement of [3H]diazepam binding to rat cerebral cortex homogenates (Experiment 2). The format is tissue-based. Summed up: as §2
The subject of test [8] is Mus musculus. The experiment in a line: Effective dose against pentylenetetrazole intoxicity in mice administered through subcutaneous route; NE= no effect at 10 mg/kg. The class given is functional, organism-based. Also on record: dose 10 mg/kg.
Test [9] addresses GABA-A receptor; anion channel (Rattus norvegicus) (UniProt O09028+P15431+P18506+P18508+P19969+P20236+P23574+P23576+P28471+P28473+P30191+P62813+P63079+P63138+Q91ZM7+Q9ES14). Kind of test: Binding constant was determined by displacing potential to [3H]-diazepam binding in cerebral cortex homogenates of rat. The class given is tissue-based. Summed up:
as §2

The species named for test [10] is Rattus norvegicus. The experiment in a line: Inhibitory activity against uptake of [3H]norepinephrine into rat brain synaptosomes. The format is functional. Summed up: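 P2 synaptosomes from male Wistar rat cerebral cortex incubated with [3H]norepinephrine at 37 °C for 20 min, with compound at 5-6 concentrations. Stopped by Krebs-Henseleit dilution and glass-fibre filtration, then scintillation counting. IC50 taken as the concentration giving 50% uptake inhibition.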

In test [11] the test system is Mus musculus. Kind of test: Effective dose against pentylenetetrazole intoxicity in mice administered through subcutaneous route; NE = no effect at dose 10 mg/kg. Details: dose 10 mg/kg. The class given is functional, organism-based.
Test [12] relates to Mus musculus. Kind of test: Percent inhibition against tetrabenazine induced ptosis in mice administered orally at 50 mg/kg. Particulars: route oral. The class given is functional. Put shortly:
as §1

For test [13], the system named is Mus musculus. Kind of test: Percent inhibition against tetrabenazine induced ptosis in mice administered subcutaneously at 50 mg/kg. The format is functional. Conditions: sc, route subcutaneous. Summed up: as §1
Test [14] concerns Mus musculus. The experiment in a line: Effective dose against pentylenetetrazole intoxicity in mice administered orally; NE= no effect at 50 mg/kg. Also on record: dose 50 mg/kg. The format is functional, organism-based.
In test [15] the test system is Mus musculus. Kind of test: Effective dose against pentylenetetrazole intoxicity in mice administered through subcutaneous route; NE = no effect at 10 mg/kg. The format is functional, organism-based. Also on record: dose 10 mg/kg.
The test system of test [16] is Mus musculus. Kind of test: Percent inhibition against tetrabenazine induced ptosis in mice administered orally at 100 mg/kg. The format is functional. Conditions: route oral. Summed up:
as §1

Test [17] has as its system Mus musculus. The experiment in a line: Effective dose against pentylenetetrazole intoxicity in mice administered through subcutaneous route;NE = no effect at 20 mg/kg. The format is functional, organism-based. Details: dose 20 mg/kg.
Test [18] deals with Mus musculus. Kind of test: Effective dose against tetrabenazine induced ptosis in mice administered subcutaneously; NE= no effect at 50 mg/kg. Also on record: dose 50 mg/kg. The format is functional, organism-based. Summed up: as §1
[19] abbreviates: Mus musculus, po, read-out: ED50.

Calls of active or inactive are those of the source. The calls are words filed in the database; no cut-off is given here.

As a reminder, the ED50 is the dose that gives a 50% effect, or the effect in half of the subjects. Turning to `CN1CCC(N2C(=O)CN=C(c3ccccc3F)c3cc(Cl)ccc32)CC1`, the ED50 in the test on Mus musculus [1] came out at 0.71 mg/kg; with Mus musculus [2], 5.28 mg/kg; in the test on Mus musculus [2] (setting [19]) it was 2.7 mg/kg; in the test with Mus musculus [3], 1.12 mg/kg; in the test on Mus musculus [3] (setting [19]) it was 2.13 mg/kg; with Rattus norvegicus [4] it was 3.67 mg/kg. In the test on Mus musculus [5], this compound yielded a median effective dose (ED50) of 1.3 mg/kg.
For the compound `CN1CCC(N2C(=O)CN=C(c3ccccc3F)c3cc([N+](=O)[O-])ccc32)CC1`, the figures for the K2 in the test listed under Rattus norvegicus [6] and in the test filed under Rattus norvegicus [7] were 8.3 µM and 24 µM, respectively. For the same compound, the ED50 result in the test on Mus musculus [8] was “inactive”. In addition, it took a dose of 17.7 mg/kg to reach the 50% effect level in the test with Mus musculus [5] (ED50).
The term IC50 denotes the point on the concentration scale where inhibition reaches its midpoint. High values mean weaker potency, low ones greater potency. `O=C1CN=C(c2ccccc2Cl)c2cc(F)ccc2N1C1CCNCC1` came in with a K2 in [9] of 0.012 µM. For the same compound, the ED50 came out at 29.4 mg/kg in the test on Mus musculus [2] (setting [19]) and 13.5 mg/kg in the test with Mus musculus [3] (setting [19]). Moreover, the 50% inhibitory concentration (IC50) in the test listed under Rattus norvegicus [10] worked out at 877 nM.
Turning to `CC(=O)N1CCC(N2C(=O)CN=C(c3ccccc3)c3ccccc32)CC1`, in test [9], the K2 stood at 1.5 µM. The ED50 result with Mus musculus [11] was “inactive”. The compound also registered an ED50 in the test on Mus musculus [5] of 3.25 mg/kg.
As a reminder, the inhibition in vivo is the change of the read-out against control, counted positive when it falls. Lower therefore signals little suppression. Compound `O=C1CN=C(c2ccccc2Cl)c2cc(Cl)ccc2N1C1CCNC1` (stereo unspecified) showed a K2 in test [9] of 0.027 µM. The results for the ED50 in the test with Mus musculus [2] (setting [19]) and with Mus musculus [5] were 9.63 mg/kg and 12.6 mg/kg, respectively. This compound also yielded an inhibition in vivo at 50 mg/kg in the test with Mus musculus [12] of 34%.
`O=C1C(O)N=C(c2ccccc2F)c2cc(Cl)ccc2N1C1CCNCC1` (stereo unspecified) showed a K2 in test [9] of 0.14 µM. Moreover, the ED50 in the test on Mus musculus [2] (setting [19]) amounted to 12.5 mg/kg; with Mus musculus [3] (setting [19]), 6.51 mg/kg; in the test on Rattus norvegicus [4], 8.8 mg/kg.
For `CCOC(=O)N1CCC(N2C(=O)CN=C(c3ccccc3F)c3cc(Cl)ccc32)CC1`, in [9], the K2 was 0.038 µM. Moreover, the ED50 in the test on Mus musculus [1] is 11.1 mg/kg; with Mus musculus [2] (setting [19]), 9.09 mg/kg. This compound returned an inhibition in vivo at 50 mg/kg in the test on Mus musculus [13] of 67%.
Take `CCOC(=O)N1CCC(N2C(=O)CN=C(c3ccccc3Cl)c3cc(Cl)ccc32)CC1`: the K2 in [9] was found to be 0.02 µM. Moreover, the 50% effective dose (ED50) with Mus musculus [2] (setting [19]) turned out to be 1.95 mg/kg. This compound showed an inhibition in vivo at 50 mg/kg in the test on Mus musculus [13] of 16%.
In the case of `CN1CCC(N2C(=O)CN=C(c3ccccc3F)c3ccc(F)cc32)CC1`, the K2 in test [9] amounted to 0.44 µM. The ED50 result with Mus musculus [8] and with Mus musculus [14] was “inactive” throughout. The ED50 in the test on Mus musculus [5] turned out to be 0.94 mg/kg.
In turn, `CN1CCC(N2C(=O)CN=C(c3ccccc3Cl)c3cc(F)ccc32)CC1` had a K2 in [9] of 0.014 µM. Further, the ED50 in the test with Mus musculus [2] (setting [19]) came out at 5.2 mg/kg; with Mus musculus [3] (setting [19]) it was 59.3 mg/kg.
On to `CN1CCC(N2C(=O)CN=C(c3ccc(F)cc3)c3ccccc32)CC1`, for which the K2 in test [9] stood at 68 µM. Also, in the test with Mus musculus [15], the ED50 result is “inactive”. In the test with Mus musculus [13], the inhibition in vivo at 50 mg/kg came out at 53%.
`CN1CCC(N2C(=O)CN=C(c3ccccc3F)c3cc(Cl)ccc32)C1` (stereo unspecified) came in with a K2 in test [9] of 0.2 µM. The figures for the 50% effective dose (ED50) with Mus musculus [2] (setting [19]) and with Mus musculus [3] (setting [19]) were 1.1 mg/kg and 3.69 mg/kg, respectively.
For `CN1CCC(N2C(=O)CN=C(c3ccccc3F)c3cccc(Cl)c32)CC1`, in test [9], the K2 worked out at 4.7 µM. In addition, the ED50 result in the test with Mus musculus [15] is “inactive”. For the same compound, in the test with Mus musculus [5], the ED50 was found to be 2.66 mg/kg.
As for `O=C1CN=C(c2ccccc2Cl)c2cc(Cl)ccc2N1C1CCNCC1`, the K2 in test [9] amounted to 0.017 µM. Further, the ED50 was determined as 12.9 mg/kg in the test on Mus musculus [2] (setting [19]), 9.59 mg/kg in the test on Mus musculus [3] (setting [19]) and 9.94 mg/kg in the test with Mus musculus [5]. Further, the half-inhibitory concentration (IC50) in the test filed under Rattus norvegicus [10] came out at 562 nM.
The compound `CN1CCCC(N2C(=O)CN=C(c3ccccc3Cl)c3cc(Cl)ccc32)C1` (stereo unspecified) had a K2 in test [9] of 0.016 µM. Also, in the test with Mus musculus [2] (setting [19]), the 50% effective dose (ED50) was 12 mg/kg. In addition, the inhibition in vivo at 100 mg/kg in the test with Mus musculus [16] worked out at 21%.
The compound `O=C1CN=C(c2ccccc2Cl)c2cc(Cl)ccc2N1C1CCCNC1` (stereo unspecified) came in with a K2 in test [9] of 0.013 µM. Moreover, in the test on Mus musculus [2] (setting [19]), the 50% effective dose (ED50) came out at 16.2 mg/kg. For the same compound, 50 mg/kg produced 57% inhibition in vivo in the test on Mus musculus [12].
Regarding `CN1CCC(N2C(=O)CN=C(c3ccccc3Cl)c3cc(Cl)ccc32)C1` (stereo unspecified), the K2 in test [9] came out at 0.05 µM. Moreover, the ED50 in the test on Mus musculus [2] (setting [19]) stood at 5.78 mg/kg. In the test with Mus musculus [16], this compound returned an inhibition in vivo at 100 mg/kg of 61%.
`CN1CCC(N2C(=O)CN=C(c3ccccc3F)c3ccc(C(F)(F)F)cc32)CC1` came in with a K2 in test [9] of 17 µM. Moreover, the ED50 entry with Mus musculus [17] and in the test on Mus musculus [18] was “inactive” in each case.
